Assay results: ChEMBL document CHEMBL3352730, “Synthesis and effects on cell viability of flavonols and 3-methyl ether derivatives on human leukemia cells” (Eur J Med Chem, 2014)
Calls of active or inactive are those of the source. The rule behind the calls is not given here.

Key:
HL-60 [1] = test: Induction of cell cycle arrest in human HL60 cells assessed as accumulation at subG1 phase at 10 uM after 24 hrs by propidium iodide staining based flow cytometry (reference value: 3.4 +/- 0.3%); assay type: functional
U-937 [2] = test: Induction of cell cycle arrest in human U937 cells assessed as accumulation at G2/M phase at 10 uM after 24 hrs by propidium iodide staining based flow cytometry (reference value: 22.8 +/- 1.6%); assay type: functional
U-937 [3] = test: Induction of apoptosis in human U937 cells assessed as pro-caspase-8 cleavage by Western blotting method; assay type: functional, cell-based
Method in brief: (§1)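 U937 cells exposed to increasing concentrations of the flavonol and harvested at 24 h. Lysates were immunoblotted with antibodies that detect both the pro-caspases and their cleaved forms.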

HL-60 [4] = test: Induction of cell cycle arrest in human HL60 cells assessed as accumulation at G1 phase at 1 uM after 24 hrs by propidium iodide staining based flow cytometry (reference value: 53 +/- 1.1%); assay type: functional
HL-60 [5] = test: Induction of cell cycle arrest in human HL60 cells assessed as accumulation at subG1 phase at 1 uM after 48 hrs by propidium iodide staining based flow cytometry (reference value: 3.7 +/- 0.1%); assay type: functional
HL-60 [6] = test: Induction of cell cycle arrest in human HL60 cells assessed as accumulation at G1 phase at 3 uM after 48 hrs by propidium iodide staining based flow cytometry (reference value: 60.4 +/- 0.4%); assay type: functional
HL-60 [7] = test: Induction of cell cycle arrest in human HL60 cells assessed as accumulation at G2/M phase at 10 uM after 12 hrs by propidium iodide staining based flow cytometry (reference value: 18.5 +/- 0.5%); assay type: functional
U-937 [8] = test: Induction of cell cycle arrest in human U937 cells assessed as accumulation at subG1 phase at 3 uM after 24 hrs by propidium iodide staining based flow cytometry (reference value: 3.9 +/- 0.8%); assay type: functional
HL-60 [9] = test: Induction of cell cycle arrest in human HL60 cells assessed as accumulation at G2/M phase at 1 uM after 24 hrs by propidium iodide staining based flow cytometry (reference value: 22.5 +/- 0.9%); assay type: functional
HL-60 [10] = test: Induction of apoptosis in human HL60 cells assessed as increase in caspase 9 activity using LEHD-pNA substrate at 10 uM after 24 hrs; assay type: functional
Method in brief: (§2)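 Cells were given 10 µM for 24 h. Lysates were assayed for cleavage of DEVD-pNA (caspase-3/7), IETD-pNA (caspase-8) and LEHD-pNA (caspase-9). Results are expressed as fold over control, from three independent experiments in triplicate.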

HL-60 [11] = test: Induction of apoptosis in human HL60 cells assessed as pro-caspase-9 cleavage by Western blotting method; assay type: functional, cell-based
Method in brief: (§3)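 Cells were exposed to a range of compound concentrations and harvested at 24 h. Lysates were immunoblotted for caspase proforms and cleaved forms, and for Bcl-2 family proteins.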

HL-60 [12] = test: Induction of cell cycle arrest in human HL60 cells assessed as accumulation at subG1 phase at 3 uM after 12 hrs by propidium iodide staining based flow cytometry (reference value: 6.1 +/- 0.5%); assay type: functional
HL-60 [13] = test: Induction of cell cycle arrest in human HL60 cells assessed as accumulation at G1 phase at 1 uM after 48 hrs by propidium iodide staining based flow cytometry (reference value: 60.4 +/- 0.4%); assay type: functional
HL-60 [14] = test: Increase in DR5 expression in human HL60 cells at 10 30 uM after 24 hrs by immunoblotting method; assay type: functional, cell-based
Method in brief: (§4)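 HL-60 and U937 cells were treated with increasing concentrations for 24 h. Lysates were immunoblotted for TRAIL, DR4 and DR5.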

U-937 [15] = test: Increase in DR5 expression in human U937 cells at 10 30 uM after 24 hrs by immunoblotting method; assay type: functional, cell-based; method in brief: as §4
HL-60 [16] = test: Induction of cell cycle arrest in human HL60 cells assessed as accumulation at G1 phase at 3 uM after 24 hrs by propidium iodide staining based flow cytometry (reference value: 53 +/- 1.1%); assay type: functional
MOLT-3 [17] = test: Induction of apoptosis in human MOLT3 cells assessed as increase in caspase 3/7 activity using DEVD-pNA substrate at 10 uM after 24 hrs; assay type: functional, cell-based; method in brief: as §2
U-937 [18] = test: Induction of cell cycle arrest in human U937 cells assessed as accumulation at G2/M phase at 3 uM after 48 hrs by propidium iodide staining based flow cytometry (reference value: 19.1 +/- 1.1%); assay type: functional
HL-60 [19] = test: Induction of cell cycle arrest in human HL60 cells assessed as accumulation at G2/M phase at 3 uM after 24 hrs by propidium iodide staining based flow cytometry (reference value: 22.5 +/- 0.9%); assay type: functional
U-937 [20] = test: Induction of cell cycle arrest in human U937 cells assessed as accumulation at S phase at 10 uM after 12 hrs by propidium iodide staining based flow cytometry (reference value: 20.5 +/- 0.8%); assay type: functional
U-937 [21] = test: Induction of cell cycle arrest in human U937 cells assessed as accumulation at subG1 phase at 10 uM after 48 hrs by propidium iodide staining based flow cytometry (reference value: 6.7 +/- 0.3%); assay type: functional
MOLT-3 [22] = test: Induction Bax cleavage in human MOLT3 cells at 3 uM by Western blotting method; assay type: functional, cell-based; method in brief: as §3
U-937 [23] = test: Induction of cell cycle arrest in human U937 cells assessed as accumulation at G2/M phase at 1 uM after 24 hrs by propidium iodide staining based flow cytometry (reference value: 22.8 +/- 1.6%); assay type: functional
HL-60 [24] = test: Induction of apoptosis in human HL60 cells assessed as pro-caspase-3 cleavage by Western blotting method; assay type: functional, cell-based; method in brief: as §3
U-937 [25] = test: Induction of cell cycle arrest in human U937 cells assessed as accumulation at subG1 phase at 3 uM after 48 hrs by propidium iodide staining based flow cytometry (reference value: 6.7 +/- 0.3%); assay type: functional
U-937 [26] = test: Induction of cell cycle arrest in human U937 cells assessed as accumulation at S phase at 1 uM after 24 hrs by propidium iodide staining based flow cytometry (reference value: 18.6 +/- 0.3%); assay type: functional
HL-60 [27] = test: Induction of cell cycle arrest in human HL60 cells assessed as accumulation at S phase at 3 uM after 24 hrs by propidium iodide staining based flow cytometry (reference value: 17.9 +/- 0.6%); assay type: functional
U-937 [28] = test: Induction of cell cycle arrest in human U937 cells assessed as accumulation at G2/M phase at 1 uM after 48 hrs by propidium iodide staining based flow cytometry (reference value: 19.1 +/- 1.1%); assay type: functional
HL-60 [29] = test: Induction of cell cycle arrest in human HL60 cells assessed as accumulation at subG1 phase at 1 uM after 12 hrs by propidium iodide staining based flow cytometry (reference value: 6.1 +/- 0.5%); assay type: functional
U-937 [30] = test: Induction of apoptosis in human U937 cells assessed as pro-caspase-7 cleavage by Western blotting method; assay type: functional, cell-based; method in brief: as §1
[31] = molecular target: MAP kinase p38 (Homo sapiens) (UniProt O15264+Q15759+Q16539+P53778); test: Increase in p38 MAPK phosphorylation in human HL60 cells at 10 to 30 uM after 2 to 6 hrs by Western blotting method; assay type: cell-based; details: HL-60
Method in brief: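 HL-60 cells were incubated for a time course. Extracts were immunoblotted with phospho-specific antibodies for ERK 1/2, JNK/SAPK and p38MAPK. Membranes were then stripped and reprobed for the total kinases as loading controls.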

MOLT-3 [32] = test: Induction of apoptosis in human MOLT3 cells assessed as increase in caspase 8 activity using IETD-pNA substrate at 10 uM after 24 hrs; assay type: functional, cell-based; method in brief: as §2

Activity [31]: Active
SMILES: O=c1c(O)c(-c2ccc(Br)cc2)oc2ccccc12
Activity (HL-60 [1]): 20.4% | Activity (U-937 [2]): 18.7% | Activity (U-937 [3]): Active | Activity (HL-60 [4]): 49.5% | Activity (HL-60 [5]): 3.4% | Activity (HL-60 [6]): 40.4% | Activity (HL-60 [7]): 13.4% | Activity (U-937 [8]): 5.5% | Activity (HL-60 [9]): 22.5% | fold change (FC) (HL-60 [10]): 1.8 | Activity (HL-60 [11]): Active | Activity (HL-60 [12]): 6.3% | Activity (HL-60 [13]): 57.6% | Activity (HL-60 [14]): Active | Activity (U-937 [15]): Active | Activity (HL-60 [16]): 50.1% | Activity (MOLT-3 [17]): Active | Activity (U-937 [18]): 19% | Activity (HL-60 [19]): 21.8% | Activity (U-937 [20]): 24.9% | Activity (U-937 [21]): 45.7% | Activity (MOLT-3 [22]): Active | Activity (U-937 [23]): 25.2% | Activity (HL-60 [24]): Active | Activity (U-937 [25]): 16.3% | Activity (U-937 [26]): 18.9% | Activity (HL-60 [27]): 17.6% | Activity (U-937 [28]): 19.9% | Activity (HL-60 [29]): 5.6% | Activity (U-937 [30]): Active | Activity (MOLT-3 [32]): Active
